Compounds with a hit are over-represented: about 2% of the library has one in this group of screens.
HCV NS3 hel inh: HCV NS3 helicase inhibition. NS3 helicase DNA unwinding, Cy5 molecular beacon fluorescence. inhibition, % at 10.9 µM. 290,000 tested, 0.56% active. AID 1800;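 active = inhibition above the mean of all tested compounds plus 3 SD, set per campaign, cut at about 35% in these data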
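Assay system – hepatitis C virus NS3 helicase domain fragment enzyme · Buffer or medium – MOPS pH 6.5, MgCl2, DTT, Tween20, BSA · Reagent – Cy5/quencher beacon DNA duplex and ATP to start · Compound – single 10.9 µM dose · Timing – 1 h at 25 °C · Technique – Cy5 beacon fluorescence read at start and 1 h · Measure – % inhibition of unwinding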
PABP1 MLLE inh: inhibitors of microRNA-mediated deadenylation, human PABP1 MLLE binding | P11940 | GST-MLLE / FITC-PAM2 fluorescence polarization | inhibition, % at 20 µM | 360,000 tested, 0.36% active | AID 588489; in the data active = inhibition above about 35%, passing the limit was not always enough
eIF4H FP inh: inhibitors of RNA binding by human eIF4H | Q15056 | eIF4H fluorescence polarization binding assay | inhibition, % at 35 µM | 290,000 tested, 0.94% active | AID 2012;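 also: calls also rest on retests at 20 µM and on dose response follow-up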
HCV core dimer: blocks dimerization of HCV core protein; TR-FRET GST/Flag-core106 dimerization, 1536-well; inhibition, % at 5 µM; AID 1899; 300,000 tested, 0.33% active;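 active = inhibition above the mean of all tested compounds plus 3 SD, set per screening campaign, cut at about 45% in these data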
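Assay system – GST-tagged and Flag-tagged HCV core protein residues 1-106 · Quantity – core106 proteins, GST 13.5 nM and Flag 17 nM · Benchmarks – unlabelled core106 and no-GST-core106 wells · Read-out basis – percent inhibition of core106 dimerization signal · Detection – time-resolved FRET, ex 340 nm, em 617 and 671 nm · Schedule – 4 h at 22.5 °C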
PABP polyA inh: blocks human PABP binding to poly(A) RNA. P11940. fluorescence polarization. inhibition, % at 35 µM. 290,000 tested, 1% active;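 also: calls also rest on retests at 20 µM and on dose response follow-up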
DNA FID counter-1: fluorescent intercalator displacement, NS3 helicase counter-screen; DNA fluorescent intercalator displacement, fluorescence; 290,000 tested, 0.17% active; inhibition, % at 7.9 µM; in the data active = inhibition above about 37%;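 also: higher means more ethidium bromide displaced from hairpin DNA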
NS3 helicase cf: HCV NS3 helicase inhibition, confirmation assay; shares compounds with HCV NS3 hel inh; NS3 helicase DNA unwinding, Cy5 molecular beacon fluorescence; inhibition, % at 10.9 µM; 1,600 tested, 31% active; AID 1943;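 active = inhibition above the mean of all tested compounds plus 3 SD, cutoff set per campaign, cut at about 36% in these data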
DNA FID counter-2: intercalator displacement, NS3 helicase counter-screen | inhibition, % at 7.9 µM | AID 1945 | DNA fluorescent intercalator displacement, fluorescence | shares compounds with HCV NS3 hel inh | 1,600 tested, 4% active; in the data active = inhibition above about 37%;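 also: higher means more displacement of ethidium bromide from the DNA hairpin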
Numbers stand for hits; – = inactive; ? = inconclusive; · = not tested or not shown. Unless noted, no rule for the calls is given here.

SMILES | HCV NS3 hel inh | PABP1 MLLE inh | eIF4H FP inh | HCV core dimer | PABP polyA inh | DNA FID counter-1 | others
NC(=O)N1c2ccccc2C=Cc2ccccc21 | – | – | – | – | – | –
Cc1nn(-c2ccc(F)cc2)c(Cl)c1/C=N/NC(=O)c1cccs1 | – | – | – | – | – | –
COc1ccc(CCN(C)C(=O)/C=C/c2c(Cl)nc3ccccn23)cc1OC | – | – | – | – | – | –
Cn1cccc1CC(=O)NNC(=S)Nc1ccccc1Cl | 45.6 | – | – | – | – | – | NS3 helicase cf=–;DNA FID counter-2=–
CCOc1ccc(-c2cc(C(=O)Nc3cc(OC)c(OC)c(OC)c3)[nH]n2)c(C)c1 | · | – | · | · | · | ·
COc1cc(C(=O)N2CCN(S(=O)(=O)c3cccc(F)c3)CC2)ccc1OCC(=O)N1CCOCC1 | · | – | · | – | · | ·
O=C(O)c1ccc(-c2ccc(/C=c3/sc4nc5ccccc5n4c3=O)o2)cc1Cl | 63.3 | – | – | – | 78.5 | – | NS3 helicase cf=60.1;DNA FID counter-2=–
COc1ccc(N(C(=O)c2snc(C(N)=O)c2N)C(C(=O)NC2CCCCC2)c2ccc(F)cc2)c(OC)c1 (stereo unspecified) | – | – | – | – | – | –
CC(C)=C[C@H]1C[C@H](C)[C@H]2CC[C@H](C)c3c(O[C@@H]4OC[C@@H](O)[C@H](O)C4O)c(O)c(C)c1c32 (stereo partly specified) | · | – | · | · | · | ·
CC(=O)c1ccc(NC(=O)CNCC(c2ccccc2)N(C)C)cc1 (stereo unspecified) | – | – | – | – | – | –
O=C(Cn1nc(-c2ccco2)ccc1=O)Nc1ccc(Br)cc1 | 40 | – | – | – | – | – | NS3 helicase cf=–;DNA FID counter-2=–
Cc1cc(C)c[n+](-c2[nH]c(=O)sc2/C=N/N=C(\[O-])c2cccnc2)c1 | 36 | 36 | – | – | – | – | NS3 helicase cf=–;DNA FID counter-2=–
CCc1ccc(C2CC(=O)N3CN(c4ccccc4)CSC3=C2C#N)cc1 (stereo unspecified) | 44.1 | – | – | – | – | – | NS3 helicase cf=–;DNA FID counter-2=–
COc1ccccc1NC(=O)CCS(=O)(=O)c1ccc2c(c1)NC(=O)C(C)S2 (stereo unspecified) | 46 | – | – | – | – | – | NS3 helicase cf=–;DNA FID counter-2=–
Cc1ccc(CN2C(=O)C3CCCN3c3ccc(S(=O)(=O)N4CCOCC4)cc32)cc1 (stereo unspecified) | – | · | – | 48 | – | –
CC1(C(=O)NS(=O)(=O)c2ccc(F)cc2F)CCN1C(=O)C1CCCCC1 (stereo unspecified) | · | – | · | · | · | ·
CC(=O)Nc1cccc(-c2ccnc3c2CC(C)(C(=O)Nc2ccc(C(C)C)cc2)O3)c1 (stereo unspecified) | · | – | · | · | · | ·
CCOc1ccc(CNC(=O)CN2C(=O)CSc3ccc(S(=O)(=O)N4CCOCC4)cc32)cc1 | · | – | · | · | · | ·
O=C(N/N=C/c1ccc[nH]1)c1c[nH]c2ccccc12 | – | – | – | · | – | –
COc1ccc2nc3ccccc3nc2c1N | 50 | – | – | – | – | – | NS3 helicase cf=–;DNA FID counter-2=–
O=c1[nH]c(/C=C\c2cccc(Cl)c2)nc(O)c1[N+](=O)[O-] | 36.5 | – | – | – | – | – | NS3 helicase cf=–;DNA FID counter-2=–
CC(C)(C)c1ccc(S(=O)(=O)/N=C2\C=C(NS(=O)(=O)c3ccccc3)C(=O)c3ccccc32)cc1 | 43 | – | – | – | – | – | NS3 helicase cf=82;DNA FID counter-2=60
Cc1ccc(-c2csc(NC(=O)c3ccccc3Cl)c2C(=O)O)cc1 | 38.6 | – | – | – | – | – | NS3 helicase cf=77.0;DNA FID counter-2=–
CC(C)N1C(=O)CC(Nc2ccc(N3CCOCC3)cc2)C1=O (stereo unspecified) | 38.8 | – | – | – | – | – | NS3 helicase cf=–;DNA FID counter-2=–
COC(=O)C(C)Oc1ccc(-c2nccc(-c3ccccn3)n2)cc1 (stereo unspecified) | – | – | – | – | – | –
SMILES | HCV NS3 hel inh | PABP1 MLLE inh | eIF4H FP inh | HCV core dimer | PABP polyA inh | DNA FID counter-1 | others
CC(C)c1ccc(OCC(=O)N(Cc2ccco2)C2CCS(=O)(=O)C2)cc1 (stereo unspecified) | 48.4 | – | – | – | – | – | NS3 helicase cf=–;DNA FID counter-2=–
COc1ccc(CNC(=O)Nc2nc(C(N)CCc3ccccc3)cs2)cc1 (stereo unspecified) | · | – | · | · | · | ·
COc1cc2c(cc1NC(=O)Nc1ccc(C)cc1)oc1ccccc12 | – | – | – | – | – | –
CCCNC(=S)N1CCN(Cc2ccc3c(c2)OCO3)CC1 | 54.8 | – | – | – | – | – | NS3 helicase cf=–;DNA FID counter-2=–
Cc1cc(N2C(=O)C(=O)/C(=C(/O)c3ccc(F)cc3)C2c2ccc(Cl)cc2)no1 (stereo unspecified) | 43.0 | – | – | – | – | – | NS3 helicase cf=67.8;DNA FID counter-2=–
COc1cccc(-c2coc3c(C)c4oc(=O)c(CC(=O)O)c(C)c4cc23)c1 | 44 | – | – | – | – | – | NS3 helicase cf=59;DNA FID counter-2=–
N#Cc1c2c(c(NCCN3CCOCC3)n3c1nc1ccccc13)CCCC2 | – | – | – | – | – | –
O=C(CSc1ncn(-c2ccccc2)n1)c1cccs1 | – | 38 | – | – | – | –
Cc1cc(N2C(=O)C(O)=C(C(=O)c3cc4ccccc4o3)C2c2ccc(Br)cc2)no1 (stereo unspecified) | 42.0 | – | · | – | · | – | NS3 helicase cf=121.8;DNA FID counter-2=–
COc1cc(/C=C2\C(=O)ON=C2c2ccccc2)cc(Br)c1O | 38.3 | – | ? | – | ? | – | NS3 helicase cf=–;DNA FID counter-2=–
Cc1cccc(-c2nc3ccccc3c(=O)n2NC(=S)N(C)C)c1 | 39 | – | – | – | – | – | NS3 helicase cf=–;DNA FID counter-2=–
Cc1c(NC(=O)COC(=O)Cc2ccc(Br)cc2)c(=O)n(-c2ccccc2)n1C | · | – | · | · | · | ·
Nc1ccc(C(CC(=O)O)n2cccc2)cc1 (stereo unspecified) | 52 | – | 67 | – | 1.2 | – | NS3 helicase cf=–;DNA FID counter-2=–
O=C(CN1C(=O)/C(=C/c2ccc(C(F)(F)F)cc2)Sc2ccccc21)NCCCN1CCOCC1 | – | – | · | – | · | –
CC(=O)c1sc2ccccc2c1OC(=O)c1ccco1 | 45 | – | – | – | – | – | NS3 helicase cf=–;DNA FID counter-2=–
O=C(CCN=C1NS(=O)(=O)c2ccccc21)OCc1nnc(-c2ccc([N+](=O)[O-])cc2)o1 | · | – | · | · | · | ·
Cn1c(=O)c2c(ncn2CC(=O)OCC(=O)NC(c2ccccc2)c2ccccc2)n(C)c1=O | – | – | – | – | – | –
O=C1NN(c2ccccc2)C(=O)/C1=C\c1ccccc1OCC(=O)N1CCOCC1 | 49 | – | – | – | – | – | NS3 helicase cf=–;DNA FID counter-2=–
Cc1cc(C)c(NC(=O)CN(C)C(=O)CNC(=O)c2cccs2)c(C)c1 | · | – | · | · | · | ·
COc1ccccc1C(=O)N/C(=C/c1ccco1)C(=O)Nc1cccc(C(=O)O)c1 | – | – | 67 | – | 49 | –
CCCn1c(N)c(C(=O)COC(=O)c2c(C)noc2C)c(=O)n(C)c1=O | – | – | – | – | – | –
O=C(Nc1cc(C(F)(F)F)ccc1N1CCOCC1)C1CC1 | · | – | · | · | · | ·
O=C(NNc1nc2ccccc2s1)c1ccccc1F | 51 | – | – | – | – | – | NS3 helicase cf=–;DNA FID counter-2=–
CCn1c(CNC(=O)c2cccc(C)c2)nnc1SCC(=O)NC1CCCCC1C (stereo unspecified) | 64.5 | – | – | – | – | – | NS3 helicase cf=–;DNA FID counter-2=–
O=C(NC1CC1)c1cc(-c2ccco2)nc2ccccc12 | 41 | – | 98 | · | 82 | – | NS3 helicase cf=–;DNA FID counter-2=–
COc1cc(/C=C/[N+](=O)[O-])ccc1OC(=O)c1cc2ccccc2oc1=O | – | – | – | 69.6 | – | –
NCCN1C(=O)S/C(=C\c2ccc3c(c2)OCO3)C1=O | – | – | – | – | – | –
Cc1cn(CC(=O)NCC2CCCO2)c(=O)[nH]c1=O (stereo unspecified) | · | – | · | · | · | ·

From PubChem
